# Source: ChEMBL document CHEMBL1123547, “Structure-activity relationship of novel oligopeptide antiviral and antitumor agents related to netropsin and distamycin” (1986)
# Legend:
# Assay type in all cases: functional
# Human alphaherpesvirus 2 = assay: Evaluation for antiviral activity against herpes simplex virus type 2 (strain G) in primary rabbit kidney cell culture
# Procedure, shortened: (§1)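 Primary rabbit kidney cell cultures infected with virus; the endpoint is the compound concentration that reduces virus-induced cytopathogenicity by 50%.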
# Vaccinia virus = assay: Evaluation for antiviral activity against vaccinia virus in primary rabbit kidney cell culture; conditions: Orthopoxvirus vaccinia; procedure, shortened: as §1
# Oryctolagus cuniculus = species on record: Oryctolagus cuniculus; assay: Evaluation for antiviral activity in primary rabbit kidney cell culture; conditions: read-out: Min cytotoxic concentration
# Human alphaherpesvirus 1 = assay: Evaluation for antiviral activity against herpes simplex virus type 1 (strain KOS) in primary rabbit kidney cell culture; procedure, shortened: as §1
# FM3A = assay: Evaluation for its inhibitory effect on proliferation of murine mammary carcinoma (FM3A) cells; conditions: Mus musculus, read-out: ID50 (the source's name)
# [1] = system: Vesicular stomatitis virus; assay: Evaluation for antiviral activity against […] stomatitis virus in primary rabbit kidney cell culture; procedure, shortened: as §1
# L1210 = assay: Evaluation for its inhibitory effect on proliferation of murine leukemia L1210 cells; conditions: Mus musculus, read-out: ID50 (the source's name)
# Homo sapiens [2] = species on record: Homo sapiens; assay: Evaluation for its inhibitory effect on proliferation of human lymphoblast namalva cells; conditions: read-out: ID50 (the source's name)
# Homo sapiens [3] = species on record: Homo sapiens; assay: Evaluation for its inhibitory effect on proliferation of human lymphoblast Raji cells; conditions: read-out: ID50 (the source's name)
Structure (SMILES),MIC (Human alphaherpesvirus 2) [µg/mL],MIC (Vaccinia virus) [µg/mL],MCC (Oryctolagus cuniculus) [µg/mL],MIC (Human alphaherpesvirus 1) [µg/mL],IC50 (FM3A) [µg/mL],MIC [1] [µg/mL],IC50 (L1210) [µg/mL],IC50 (Homo sapiens [2]) [µg/mL],IC50 (Homo sapiens [3]) [µg/mL]
Cn1cc(NC(=O)c2nc(NC(=O)CNC(=N)N)cn2C)nc1C(=O)NCCC(=N)N.O=S(=O)(O)O,> 400,300,> 400,> 400,> 500,> 400,238,261,316
Cn1cc(NC(=O)CNC(=N)N)cc1C(=O)Nc1cn(C)c(C(=O)NCCC(=N)N)n1.O=S(=O)(O)O,≥ 200,40,200,≥ 200,> 100,≥ 200,> 100,> 100,> 100
Cl.Cn1cc(NC(=O)c2cc(N)cn2C)cc1C(=O)NCCC(=N)N,150,20,400,150,327,≥ 400,276,36,43
Nc1ccnc2c1ncn2[C@@H]1C[C@H](CO)[C@@H](O)[C@H]1O,≥ 400,0.3,> 400,200,,,,,
Cl.Cl.Cn1cc(NC(=O)c2cc(NC(=O)c3cc(NC=O)cn3C)cn2C)cc1C(=O)NCCC(=N)N,70,0.2,200,70,31,≥ 200,27,22,24
Cn1cc(NC(=O)c2cc(NC(=O)C[N+](C)(C)C)cn2C)cc1C(=O)NCCC(=N)N.[Cl-],> 200,20,≥ 400,> 200,> 1000,> 400,543,,504
CC[N+](CC)(CC)CC(=O)Nc1cc(C(=O)Nc2cc(C(=O)NCCC(=N)N)n(C)c2)n(C)c1.[Cl-],300,300,> 400,300,334,> 400,222,180,252
Cl.Cn1cc(NC(=O)c2nc(NC(=O)c3nc(NC(=O)CNC(=N)N)cn3C)cn2C)nc1C(=O)NCCC(=N)N,≥ 100,≥ 100,100,≥ 100,46,≥ 100,42,100,52
Cl.Cn1cc(NC(=O)c2nc(NC(=O)CNC(=N)N)cn2C)cc1C(=O)NCCC(=N)N,> 400,40,> 400,> 400,> 100,> 400,> 100,> 100,> 100
Nc1ncnc2c1ncn2C[C@H](O)CO [(S)-DHPA],> 400,70,> 400,> 400,,20,,,
Cl.Cn1cc(NC(=O)c2cc(NC(=O)c3cc(N)cn3C)cn2C)cc1C(=O)NCCC(=N)N [DEFORMYLDISTAMYCIN],≥ 100,7,100,≥ 100,454,≥ 100,174,29,32
Cl.Cn1cc(NC(=O)c2cc(NC(=O)CNC(=N)N)cn2C)cc1C(=O)NCCC(=N)N [NETROPSIN CHLORIDE],≥ 40,2,40,≥ 40,321,≥ 40,245,103,139
NC(=O)c1ncn([C@@H]2O[C@H](CO)[C@@H](O)[C@H]2O)n1 [RIBAVIRIN],> 400,30,> 400,> 400,,200,,,
Nc1ncnc2c1ccn2[C@@H]1O[C@H](CO)[C@@H](O)[C@H]1O [TUBERCIDIN],≥ 0.4,0.07,0.4,≥ 0.4,,,,,
